ASAP1 GAP inh: inhibitors of human ASAP1 ArfGAP activity, primary screen, biochemical, fluorescence polarization; Arf-GAP with SH3 domain, ANK repeat and PH domain-containing protein 1 (Homo sapiens), …; ASAP1-stimulated ARF1 GTP hydrolysis, GDP FP detection; inhibition, % at 16.5 µM; actives 0.19% (n = 360,000); AID 624377, 2012; in the data active = inhibition above about 25%;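 also: 0% = vehicle with enzyme and substrate and 100% = no enzyme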
Target sequence (Q9ULH1 325-724 limits assumed): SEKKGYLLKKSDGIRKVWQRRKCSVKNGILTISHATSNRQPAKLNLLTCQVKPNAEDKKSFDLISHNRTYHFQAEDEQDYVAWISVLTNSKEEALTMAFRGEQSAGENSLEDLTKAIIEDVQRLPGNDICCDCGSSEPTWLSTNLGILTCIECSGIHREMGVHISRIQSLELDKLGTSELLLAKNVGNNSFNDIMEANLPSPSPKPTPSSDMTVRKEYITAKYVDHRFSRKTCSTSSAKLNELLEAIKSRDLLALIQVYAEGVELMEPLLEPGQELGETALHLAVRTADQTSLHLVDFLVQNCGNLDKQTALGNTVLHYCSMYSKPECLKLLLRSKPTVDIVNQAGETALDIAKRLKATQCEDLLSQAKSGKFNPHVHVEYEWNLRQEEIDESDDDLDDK
ARFGAP1 inhibitor: inhibitors of rat ARFGAP1 GAP activity, primary screen, biochemical, fluorescence polarization, GDP tracer. AID 651572, 2012. inhibition, % at 16.5 µM. ADP-ribosylation factor GTPase-activating protein 1 (Rattus norvegicus), Q62848. Arfgap1-stimulated ARF1 GTP hydrolysis, GDP FP detection. actives 0.26% (n = 360,000);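 active = inhibition above a per-plate limit, mean inhibition of low control wells plus 3 SD, cut at about 25% in these data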;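 also: 0% = DMSO wells with enzyme and 100% = wells lacking Arfgap1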
Target sequence (Q62848 1-136 limits assumed): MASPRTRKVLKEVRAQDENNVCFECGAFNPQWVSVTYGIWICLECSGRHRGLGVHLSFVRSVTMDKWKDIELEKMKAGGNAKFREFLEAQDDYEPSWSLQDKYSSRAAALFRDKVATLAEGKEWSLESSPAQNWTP
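Material – truncated rat Arfgap1 GAP domain · Buffer or medium – HEPES-based buffer, pH 7.5 · Reagent – human ARF1(Δ1-17)-GTP substrate · Dosing – 16.5 µM single point, 1.26% DMSO · Schedule – GTP hydrolysis reaction 2 h at 25 °C · Technique – GDP detection by fluorescence polarization · Benchmarks – No-Arfgap1 wells (100%) versus DMSO full-reaction wells (0%) · Repeats – single replicate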
Mot1-301 SUMO: yeast Mot1-301 growth rescue at high temperature, primary screen, SUMOylation pathway inhibitor project, S. cerevisiae, ATP luminescence, 38.5C; S. cerevisiae Mot1-301 growth rescue; percent above DMSO median, 100 means doubled; AID 2716, 2010; actives 1% (n = 320,000); growth rescue, % at 18.8 µM;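 active = every valid replicate shows activation above 250% relative to neutral control wells; inactive = the rest, any valid replicate at or below 250%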;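 also: OY570 slx delta 5 strain wells were the positive control but not used for scaling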
APOBEC3G inh: APOBEC3G DNA deaminase inhibitors, primary screen, biochemical, fluorescence, single-stranded DNA substrate, uHTS. AID 493012, 2011. DNA dC->dU-editing enzyme APOBEC-3G (Homo sapiens), Q9HC16. actives 0.28% (n = 330,000). inhibition, % at 20 µM. recombinant A3G, ssDNA deamination FAM/TAMRA fluorescence;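 active = inhibition of at least 40% at 20 µM, with no more than 30% in the related APOBEC3A deaminase screen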;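 also: plate controls were DMSO wells with A3G for no effect and wells lacking A3G enzyme for full effect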
APOBEC3A inh: APOBEC3A ssDNA deaminase inhibitors, primary screen, selectivity assay for APOBEC3G inhibitor project, biochemical, FAM/TAMRA oligo cleavage fluorescence | recombinant A3A, FAM/TAMRA ssDNA deamination fluorescence | inhibition, % at 20 µM | actives 0.41% (n = 330,000);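 active = at least 40% inhibition at 20 µM here, with at most 30% in a related deaminase screen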;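 also: plate controls were A3A with DMSO for no effect and wells lacking A3A enzyme for full effect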
Target sequence (P31941 whole entry, looked up): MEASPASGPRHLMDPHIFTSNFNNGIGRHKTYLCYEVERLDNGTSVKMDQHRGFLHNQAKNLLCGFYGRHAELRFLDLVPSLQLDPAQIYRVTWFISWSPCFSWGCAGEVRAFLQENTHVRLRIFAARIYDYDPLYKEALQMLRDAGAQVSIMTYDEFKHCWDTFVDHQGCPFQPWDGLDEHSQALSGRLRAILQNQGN
Statin myotox sup: suppressors of statin myotoxicity in C2C12 myotubes, primary screen, cell-based, single point, plate reader; C2C12 myotubes + simvastatin, ATP luminescence, 48 h; scaled: DMSO 0, geranylgeraniol control 100; rescue of ATP level, % at 7.49 µM; actives 0.78% (n = 330,000); AID 602340, 2012;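 active = mean ATP rescue above about 67%, or every replicate alone reaching that limit, limit read from the data, passing the limit was not always enough; inconclusive = no clear call, values can overlap the other calls; inactive = mean under the limit and some replicate under it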;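 also: myotubes were challenged with 10 µM simvastatin during compound exposure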
Mot1 SUMO dose: growth restoration of Mot1-301 yeast on galactose, dose response, SUMO pathway inhibitor project, whole organism, S. cerevisiae, ATP luminescence, cherry-picked samples. shares compounds with Mot1-301 SUMO. S. cerevisiae Mot1-301 galactose growth, 24 h; -100 = growth of slx-deleted rescue strain. growth activity, percent, % at 42 µM. 2,300 tested, under 10 active. AID 493004, 2010;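 active = Signal drops as the depositor expects, and the fitted half-maximal dose is no more than ten times the top valid tested dose; inconclusive = Poor fit, or a flat curve whose signal drops by 30% to 70%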;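 also: more negative values mean stronger growth rescue toward the control strain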
The depositor's hits bear a star; u = inconclusive; x = not tested or not shown; + = active, no number; [ ] = remark or other dose. Shown are actives, neighbours in structure and some others; about 2.1% of the full set was active somewhere.

SMILES	ASAP1 GAP inh	ARFGAP1 inhibitor	Mot1-301 SUMO	APOBEC3G inh	APOBEC3A inh	Statin myotox sup	Mot1 SUMO dose
COc1ccccc1/C=C/C(=O)N1CCc2cc(OC)c(OC)cc2C1C (centres undefined)	9.0	-3.9	388.7*	-3.5	-2.9	20.7	0.2
CC(=O)c1ccc(Nc2cc(C)nc3ccccc23)cc1	4.0	1.0	573.5*	-5.6	-4.3	x	0.5
NC(=O)c1cc(-c2ccccc2)nc(N2CCCCCC2)n1	1.2	4.8	-12.0	-4.3	-2.7	-23.8	x
CCCCCCCN1C(Nc2ccccc2)=NC[C@@H]1CC(C)C	-2.2	4.4	610.7*	-3.9	5.0	-28.9	-1.0[21 µM]
CCOC(=O)c1oc2c(c1C)C(=O)CCC2	8.5	1.9	933.6*	0.7	2.3	x	0.3
Cc1cc(C)n(-c2ccc(C(=O)OC(C)C)cc2)n1	7.5	-1.4	2.5	-6.4	-1.8	10.8	x
CCCCNC(=O)c1ccccc1NC(=O)CCSc1ccccc1	-0.3	-4.9	x	-4.3	-1.0	x	x
O=C(O)C1Nc2c(Cl)cc(Cl)cc2C2C=CCC12 (centres undefined)	x	x	16.9	x	x	-3.6	x
O=C(Cc1ccccn1)NCC[C@@H]1CC[C@@H](NS(=O)(=O)c2ccc(Cl)cc2)[C@H](CO)O1	x	x	x	x	x	6.7	x
C[C@H](CO)N1C[C@H](C)[C@@H](CN(C)S(=O)(=O)c2cccs2)Oc2ccc(NC(=O)NC3CCCCC3)cc2C1=O	1.3	-11.2	2.2	-11.1	-3.7	-5.1	x
COc1cc(CN2CCCC(CO)(Cc3cccc(Cl)c3)C2)cc2c1OCO2 (centres undefined)	-3.1	11.4	+	-2.9	5.4	-40.9	0.8
Oc1c(Cl)cc(Cl)cc1/C=N/c1nc(-c2ccc(Cl)cc2)cs1	x	x	719.2*	-3.4	-3.2	4.4	-0.6
c1ccc2c(C[C@@H]3CNCCN3CCCCC3CCCCC3)cccc2c1	-8.4	6.0	401.7*	22.4	-1.9	-4.2	-2.9
Cc1cc(=O)oc2ccc(OC(=O)CC(C)C)cc12	-6.7	-0.6	810.2*	-7.2	-4.5	x	0.0
O=C(NC1CCCCCC1)C1CCN(S(=O)(=O)c2cccc3cccnc23)CC1	14.1	19.0	561.1*	-7.1	-1.7	-4.7	0.7
CCCCC(=O)Nc1nnc(/C=C/c2ccc(OC)cc2)s1	x	x	713.9*	-4.2	-1.1	33.3	0.0
Cn1c(SCC(=O)Nc2ccc(N3CCOCC3)c(Cl)c2)nnc1-c1ccccc1	x	x	691.6*	-7.7	-7.1	x	0.3
Cc1ccc(C(C)C)c(OCCCN2CCc3ccccc3C2)c1	6.4	3.6	-9.0	0.0	-6.0	-14.0	x
CCOc1ccc(NC(=O)Nc2ccc3nsnc3c2)cc1	5.3	3.9	+	-3.3	1.2	17.9	0.6
CN(CC(=O)NCc1cccs1)S(=O)(=O)c1cccc2nsnc12	-5.8	5.0	435.9*	-7.2	-4.6	1.6	0.0
O=C(C[C@@H]1CC[C@@H](NC(=O)c2ccc3c(c2)OCO3)[C@@H](CO)O1)NCc1ccc(F)cc1	x	x	x	x	x	-6.3	x
COc1ccc(S(=O)(=O)N2CCCOC2CNC(=O)C(=O)NCCCN2CCOCC2)cc1C (centres undefined)	-6.2	-3.9	415.5*	-0.3	-0.6	-21.0	-0.9
Cc1c(Cl)cccc1NC(=O)Cn1c(CCC(=O)O)ccc1-c1ccccc1	4.2	-7.3	429.3*	-6.6	-1.0	24.5	-0.6
Cc1ccc(NC(=O)CN(C)C(=O)c2cccc(Br)c2)cc1	-8.6	10.3	694.6*	-3.6	0.3	-29.4	-0.4
CO[C@@H]1CN(C)C(=O)c2cc(NS(=O)(=O)CC(F)(F)F)ccc2OC[C@@H](C)N(Cc2cccnc2)C[C@@H]1C	x	x	x	x	x	10.2	x
SMILES	ASAP1 GAP inh	ARFGAP1 inhibitor	Mot1-301 SUMO	APOBEC3G inh	APOBEC3A inh	Statin myotox sup	Mot1 SUMO dose
N#CC1=C(N)Oc2c(ccc3ccccc23)C1c1cccs1 (centres undefined)	x	x	508.2*	-6.2	-3.0	x	0.7
C[C@@H]1CN([C@H](C)CO)C(=O)c2cc(NS(C)(=O)=O)ccc2O[C@H]1CN(C)C(=O)Nc1ccc2c(c1)OCO2	x	x	x	x	x	-11.1	x
O=C(NCc1cccc(F)c1F)C1CCC(=O)N(C2CC2)C1 (centres undefined)	-4.9	4.3	421.0*	-12.6	-4.8	6.7	0.5
Cc1ccc(-c2csc(NC(=O)CSc3nc(C)cs3)n2)cc1	10.2	-8.2	541.2*	-6.4	-2.2	-3.3	0.1
CNC(=O)C[C@@H]1CC[C@@H]2[C@@H](COc3ccc(NC(=O)c4cc(C)on4)cc3C(=O)N2C)O1	x	x	x	x	x	1.6	x
Cc1ccc2nc3c(cc(C(=O)NCCN4CCOCC4)c(=N)n3CCCN3CCOCC3)c(=O)n2c1	x	x	674.3*	-3.1	4.3	-12.7	0.0
Cc1cc(S(=O)(=O)N2CCCCC2CCNC(=O)C(=O)NCC2CCCO2)ccc1F (centres undefined)	0.8	2.9	390.5*	-12.3	-5.7	-2.3	-0.2
O=C1c2cccc(O)c2C(=O)c2c(O)cccc21	x	x	-53.3	-0.8	5.9	x	x
CCOc1ccc(NC(=O)CNc2ccc(C)cc2Cl)cc1	2.3	14.2	810.9*	-2.8	-0.3	x	-0.9
O/N=C/c1cc(Br)ccc1OCc1ccccc1F	4.3	13.6	0.5	-0.5	-0.5	-10.3	x
COc1ccc(CNc2ccc(Cl)cc2)cc1Cn1ccnc1	-8.6	-2.7	-0.6	-3.8	0.0	1.9	x
COc1cccc(NC(=O)CNC(=O)c2ccc(C)cc2)c1	8.1	1.4	499.1*	-3.5	0.8	6.2	-0.4
CC1(C)CC(O)CC(C)(C)N1CC(O)COCc1ccccc1 (centres undefined)	7.3	0.5	287.3	-5.1	-5.2	-1.6	x
CSCCc1nc(SCC(=O)Nc2nnc(C)s2)[nH]c1C	-10.8	13.0	+	-1.4	-1.1	-6.0	0.5
O=C(CSc1nnc(-c2ccc(Br)cc2)o1)Nc1cccc2ccccc12	-6.0	-7.3	663.4*	-1.5	3.1	-33.4	0.0
C[C@@H]1CCCCO[C@H](CN(C)S(=O)(=O)c2ccc(F)cc2)[C@@H](C)CN([C@H](C)CO)C(=O)c2cc(NS(C)(=O)=O)ccc2O1	x	x	x	x	x	-3.6	x
